High-throughput results from PubChem BioAssay.
The list is not random: actives were taken first. Their share in the collection is about 3.3%.
5HT1E ag: activates the human 5-HT1E serotonin receptor. P28566. CHO 5-HT1E Ga15 NFAT-bla reporter, FRET; 0% DMSO wells, 100% control agonist wells. activation, % at 6 µM. hit rate 0.69% among 65,000. AID 574;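 active = activation above a set limit, the screen-wide mean activation plus 3 SD, cut at about 8.5% in these data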;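 also: 100% = positive control agonist at 1 µM giving full maximal response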
Target sequence (P28566 whole entry, looked up): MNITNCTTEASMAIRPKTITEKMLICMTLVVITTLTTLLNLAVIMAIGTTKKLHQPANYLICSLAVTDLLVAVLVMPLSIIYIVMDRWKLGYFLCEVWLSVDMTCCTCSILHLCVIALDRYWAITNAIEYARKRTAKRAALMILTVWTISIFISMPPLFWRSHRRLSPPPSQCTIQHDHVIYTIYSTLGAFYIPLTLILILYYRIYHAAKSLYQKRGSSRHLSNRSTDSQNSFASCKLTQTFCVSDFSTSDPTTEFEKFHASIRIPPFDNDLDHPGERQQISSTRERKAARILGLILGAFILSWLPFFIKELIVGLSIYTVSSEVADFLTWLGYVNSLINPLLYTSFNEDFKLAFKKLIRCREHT
Jurkat viability: cytotoxicity toward Jurkat cells; Jurkat E6.1 viability, ATP luminescence, 48 h; inhibition, % at 4 µM; hit rate 1.2% among 56,000; AID 463;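 active = inhibition above the mean inhibition of all tested compounds plus 3 SD, cut at about 28% in these data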
5HT1a ag: agonists of human 5-HT1a serotonin receptor | CHO 5-HT1a Ga15 NFAT-bla reporter, FRET ratio; 0% basal, 100% maximal reference agonist | activation, % at 10 µM | hit rate 0.56% among 65,000;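 active = activation above the screen-wide mean activation plus 3 SD, cut at about 19% in these data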;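 also: 0% = DMSO wells and 100% = 5-CT at EC100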
5HT1E antag: antagonists of human 5-HT1E serotonin receptor; P28566; CHO 5-HT1E Ga15 NFAT-bla reporter, FRET, antagonist; inhibition, % at 6 µM; hit rate 0.99% among 65,000; AID 571;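 active = inhibition above a set limit, the mean inhibition across every tested compound plus 3 SD, cut at about 29% in these data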;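 also: signal is the 460 over 535 nm emission ratio of beta-lactamase substrate; 0% = agonist plus DMSO wells and 100% = wells without agonist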
5-HT1A blocker: blocks the human serotonin 5-HT1a receptor. hit rate 0.68% among 62,000. CHO 5-HT1a Ga15 NFAT-bla reporter, antagonist mode. inhibition, % at 10 µM;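 active = inhibition above the mean of all tested compounds plus 3 SD, cut at about 43% in these data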;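 also: receptor stimulated by 5-CT agonist at 100 nM near EC80; beta-lactamase reporter measured by ratiometric fluorescence of a cleavable substrate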
HEK293 NFkB inh: lowers PMA/ionomycin-induced NF-kB signal in HEK293 cells | AID 465 | hit rate 0.21% among 62,000 | inhibition, % at 3 µM | HEK-293 NF-kB luciferase reporter, luminescence;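 active = inhibition above the mean of all tested compounds plus 3 SD, cut at about 40% in these data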;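 also: 0% = stimulated DMSO wells and 100% = 10 µM reference inhibitor 5653914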
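Timing: 1 h pretreatment, 16 h stimulation, 37 °C; system: HEK-293 cells with stable firefly luciferase reporter driven by four HIV NF-kB elements; doses: 3 µM once, 0.30% DMSO; measured by: luciferase luminescence; control set: DMSO and 10 µM reference inhibitor; repeats: single test; reagent: PMA plus ionomycin mix as NF-kB-activating stimulus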
* marks the source's active call; other numbers are inactive results; . = no result given.

SMILES	5HT1E ag	Jurkat viability	5HT1a ag	5HT1E antag	5-HT1A blocker	HEK293 NFkB inh
Cc1c(C(=O)NCc2cccnc2)oc2ccc(S(=O)(=O)N3CCCCCC3)cc12	0	.	2	-17	-2	24
O=C(Nc1ccccc1)N1CCC(c2nc(-c3ccc(S(=O)(=O)N4CCOCC4)cc3)no2)CC1	0	33*	-2	3	11	8
COc1cc(OC)cc(C(=O)N2c3ccc(F)cc3CCC2C)c1 (configuration not stated)	26*	-2	1	-6	2	2
Cc1cccc(-c2nnc3n2N=C(c2ccccc2)CS3)c1	0	.	1	12	.	.
CC1(C)CC(=O)C2=C(C1)OC1=C(C(=O)CC(C)(C)C1)C2c1ccc(O)cc1O	2	96*	3	-19	37	-2
O=C(NCCN1CCN(Cc2ccccc2)CC1)C1c2ccccc2C(=O)N2CCc3ccccc3C12 (configuration not stated)	2	1	-1	10	59*	14
CCCCC(CC)CNC(=O)c1cccs1 (configuration not stated)	0	14	3	5	12	8
COC(=O)c1ccccc1NC(=O)Cn1c(-c2nonc2N)nc2ccccc21	-1	61*	-2	81*	74*	34
COc1cc2[nH]c3c(N4CCN(c5ccc(Cl)cc5)CC4)ncnc3c2cc1OC	2	12	2	7	-8	12
CCCOc1ccc2ccccc2c1/C=N/n1c(C)nnc1-n1nc(C)cc1C	0	82*	1	17	38	1
N#Cc1c(-c2ccco2)cc(C2CC2)nc1N	-1	.	4	24	.	.
Cc1cccc(-n2ncc3c(NCc4ccco4)ncnc32)c1	0	.	1	33*	.	.
COC(=O)c1ccc(C)c(NS(=O)(=O)c2ccc3c(c2)OCCO3)c1	-1	92*	-1	60*	33	33
COc1cccc(C2=CC(c3ccc(OC)c(OC)c3OC)n3nnnc3N2)c1 (configuration not stated)	0	23	-2	13	13	4
COc1ccccc1-c1nnc(SCC(=O)O)n1C	0	-1	-3	-6	-5	17
COc1ccc(OC)c(C2=Nn3c(nnc3-c3ccco3)SC2)c1	0	.	-1	11	.	.
Cc1cccc(-n2ncc3c(NCc4ccccc4)ncnc32)c1	0	83*	1	26	11	11
O=C(NCN1CCN(c2ccccc2F)CC1)c1ccccc1	10*	-1	-2	-2	15	14
CCCCNc1nc2c(c(=O)n(C)c(=O)n2C)n1CCC	0	7	2	16	-7	1
COc1cccc(N2CCN(c3ncnc4c3[nH]c3ccc(F)cc34)CC2C)c1 (configuration not stated)	-2	.	-2	104*	.	.
COc1ccc(CN2CCN(c3ncccn3)CC2)c(OC)c1	2	0	4	-4	0	10
CCOC(=O)N1CCN(C(=O)c2oc3ccc(S(=O)(=O)N4CCCCCC4)cc3c2C)CC1	-1	.	4	-4	-4	15
COc1ccc2[nH]c3ccccc3c2c1	0	-5	-3	-14	-1	5
Cn1c(NCc2ccccc2)nc2c1c(=O)n(Cc1ccc(Br)cc1)c(=O)n2C	0	.	3	2	.	.
CN1CCN(c2ccccc2NC(=O)c2ccc(Br)o2)CC1	13*	6	2	8	16	7
N#Cc1nc(-c2ccco2)oc1NCCc1ccccc1	0	6	-1	5	-13	19
COc1ccccc1NC(=O)Nc1nnc(C(C)C)s1	0	.	0	29*	.	.
COc1cccc(-c2cc(C(F)(F)F)nc(NCc3ccco3)n2)c1	-1	.	-1	9	47*	14
CC(=O)N1CCN(c2ccc(NCc3ccc4c(c3)OCO4)cc2)CC1	0	-2	43*	-3	-7	4
